Measurements published in article PMC4687050 (Nature chemical biology, 2014).
“Also recorded” adds a separate entry of the source.

Experiments:
ERK1/2 = assay: Bio-layer interferometry binding kinetics; design: species or system human; details: BLI, 25 °C
How it was run: (§1)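 Kinetics by bio-layer interferometry at 25 °C in 20 mM HEPES pH 7.5, 150 mM NaCl, 0.5 mM TCEP. Biotinylated kinases were captured on streptavidin biosensors. Association and dissociation phases ran 600 s each over several compound concentrations. Controls were protein-coated sensors without compound and uncoated sensors with compound. Data were double-referenced and fitted for binding constants.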

[1] = test system: MDA-MB-231 cells (pERK, pRSK1, pETS1); assay: ERK signalling after inhibitor wash-out, Western blotting; format: cell-based, human; details: 500 nM for 4 hours
How it was run: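 MDA-MB-231 cells in DMEM/10% FBS with penicillin/streptomycin were treated with ERK inhibitor for 4 h, washed twice in PBS and released into fresh medium for 0.5, 1 and 2 h. Cells were trypsinised and lysed in SDS loading buffer with sonication. Equal protein was immunoblotted for pERK, pRSK and pETS1, with total ERK1/2, GAPDH or α-tubulin as loading controls. Band intensities were normalised to DMSO-treated cells.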

[2] = test system: HEK293T cells lacking RAD51; assay: Cell viability of RAD51 siRNA-depleted cells; format: cell-based, human; details: six-day exposure
How it was run: (§2)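 HEK293T cells were reverse-transfected with 40 nM siRNA per plate (Dharmafect 1), with GFP siRNA as control, then reseeded after overnight incubation. They were transfected again on day 3. For the RAD51 arm, knockdown was verified by Western blot at 12 h and day 6, with six-day compound exposure. Cells were grown in DMEM/10% FBS; viability was read by resazurin incubation for 2 h, fluorescence at 590 nm.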

MDA-MB 231 cells = assay: Growth of cells with doxycycline-induced BRCA2 shRNA depletion; format: cell-based, human
How it was run: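 MDA-MB-231 cells carrying a doxycycline-inducible BRCA2 shRNA were seeded at 2500 cells/well in DMEM/10% FBS with penicillin/streptomycin and treated with ERK inhibitors over a concentration range. Cell number was read after 2 h in resazurin-containing medium, by fluorescence at 590 nm.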

[3] = biological target: Cdc2-like kinase 2 (CLK2) (Homo sapiens, UniProt P49760); assay: Enzymatic IC50 assay; format: biochemical
ERK2 mutants = assay: Bio-layer interferometry binding kinetics on ERK2 mutants; design: species or system human
JNK3 = JNK3 (Homo sapiens, UniProt P53779); assay: Enzymatic IC50 assay; format: biochemical
ERK2 = ERK2 (Homo sapiens, UniProt P28482); assay: Isothermal titration calorimetry; format: binding; details: ITC
CSNK2A2 = CSNK2A2 (Homo sapiens, UniProt P19784); assay: Enzymatic IC50 assay; format: biochemical
ERK1 [4] = biological target: T1, ERK1 (Homo sapiens, UniProt P27361); assay: Isothermal titration calorimetry; format: binding; details: ITC
ERK1 [5] = biological target: T1, ERK1; assay: Enzymatic IC50 assay; format: biochemical
V-C8 cells = assay: Cell viability of BRCA2-deficient versus BRCA2-complemented cells; format: cell-based, hamster; details: three-day exposure
How it was run: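 They were exposed to test compound for three days over a concentration range, then incubated 2 h in resazurin-containing medium; fluorescence was read at 590 nm.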

HEK293T cells = assay: Cell survival of BRCA2 siRNA knock-down cells; format: cell-based, human
How it was run: as §2

[6] = test system: CLK1, CLK2, JNK2, CSNK2A1/A2, DRAK1 and TTK; assay: Bio-layer interferometry binding kinetics on off-targets; design: species or system human; details: BLI, 25 °C
How it was run: as §1

T1 sequence (P27361 whole entry): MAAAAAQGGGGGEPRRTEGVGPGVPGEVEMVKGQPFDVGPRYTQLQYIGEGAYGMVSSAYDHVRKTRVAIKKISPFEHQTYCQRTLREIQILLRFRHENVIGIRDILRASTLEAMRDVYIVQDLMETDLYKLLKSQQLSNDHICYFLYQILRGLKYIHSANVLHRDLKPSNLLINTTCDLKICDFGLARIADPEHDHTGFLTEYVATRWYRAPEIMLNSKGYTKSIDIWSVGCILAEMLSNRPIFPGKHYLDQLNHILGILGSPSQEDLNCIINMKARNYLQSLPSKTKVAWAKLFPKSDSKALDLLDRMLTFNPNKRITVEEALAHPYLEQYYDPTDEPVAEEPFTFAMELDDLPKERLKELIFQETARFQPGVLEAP
Sequence of Cdc2-like kinase 2 (CLK2) (P49760 whole entry): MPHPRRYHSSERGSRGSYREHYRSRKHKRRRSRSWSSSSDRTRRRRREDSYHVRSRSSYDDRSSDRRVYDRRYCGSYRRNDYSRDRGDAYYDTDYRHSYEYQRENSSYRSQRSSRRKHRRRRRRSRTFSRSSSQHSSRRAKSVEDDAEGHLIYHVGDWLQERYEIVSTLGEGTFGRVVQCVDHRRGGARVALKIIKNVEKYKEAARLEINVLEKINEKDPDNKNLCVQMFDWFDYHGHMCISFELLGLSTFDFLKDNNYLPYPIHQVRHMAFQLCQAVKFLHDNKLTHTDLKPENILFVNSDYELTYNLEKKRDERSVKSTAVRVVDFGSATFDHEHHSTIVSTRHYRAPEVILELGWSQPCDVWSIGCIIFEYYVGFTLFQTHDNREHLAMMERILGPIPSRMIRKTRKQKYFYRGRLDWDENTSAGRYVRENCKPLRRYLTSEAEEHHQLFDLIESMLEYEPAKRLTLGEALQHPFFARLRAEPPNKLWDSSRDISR
Sequence of CSNK2A2 (P19784 whole entry): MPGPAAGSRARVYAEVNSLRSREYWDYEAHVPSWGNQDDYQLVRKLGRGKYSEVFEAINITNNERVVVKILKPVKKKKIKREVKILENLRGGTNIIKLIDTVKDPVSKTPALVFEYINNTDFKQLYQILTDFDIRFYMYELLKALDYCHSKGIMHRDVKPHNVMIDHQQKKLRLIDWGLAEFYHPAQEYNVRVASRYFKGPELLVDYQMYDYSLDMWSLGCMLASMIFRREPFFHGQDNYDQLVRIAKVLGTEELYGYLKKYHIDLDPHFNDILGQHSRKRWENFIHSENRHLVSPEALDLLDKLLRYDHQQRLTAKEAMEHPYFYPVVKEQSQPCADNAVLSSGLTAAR
Sequence of ERK2 (P28482 whole entry): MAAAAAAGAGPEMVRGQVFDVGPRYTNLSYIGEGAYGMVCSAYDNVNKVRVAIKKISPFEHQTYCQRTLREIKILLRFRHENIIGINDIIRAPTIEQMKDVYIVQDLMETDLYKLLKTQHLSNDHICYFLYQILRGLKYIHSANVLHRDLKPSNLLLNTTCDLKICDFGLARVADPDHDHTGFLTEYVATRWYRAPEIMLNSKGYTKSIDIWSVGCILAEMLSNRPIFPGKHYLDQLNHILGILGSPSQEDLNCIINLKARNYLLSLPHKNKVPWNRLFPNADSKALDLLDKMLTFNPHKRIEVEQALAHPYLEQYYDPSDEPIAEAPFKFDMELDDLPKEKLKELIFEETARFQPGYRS
Sequence of JNK3 (P53779 whole entry): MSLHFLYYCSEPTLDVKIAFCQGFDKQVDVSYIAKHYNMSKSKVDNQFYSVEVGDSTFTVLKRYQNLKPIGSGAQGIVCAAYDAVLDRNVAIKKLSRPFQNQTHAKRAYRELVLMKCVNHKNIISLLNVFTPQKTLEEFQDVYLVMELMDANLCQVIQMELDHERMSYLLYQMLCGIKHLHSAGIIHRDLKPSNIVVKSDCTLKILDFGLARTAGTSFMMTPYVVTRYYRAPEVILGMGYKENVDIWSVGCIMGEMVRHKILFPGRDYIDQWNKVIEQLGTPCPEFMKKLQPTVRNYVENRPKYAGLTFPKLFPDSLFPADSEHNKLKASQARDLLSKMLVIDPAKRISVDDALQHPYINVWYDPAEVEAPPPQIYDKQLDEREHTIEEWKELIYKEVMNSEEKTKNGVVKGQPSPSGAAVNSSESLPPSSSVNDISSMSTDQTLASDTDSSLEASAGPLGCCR

**Q.** Which “binding kinetics (association and dissociation)” value (ERK1/2) does the source give for `Nc1[nH]nc2nnc(-c3c(-c4ccccc4)nn4ccccc34)cc12` [FR180204] here?
**A.** The value was “fast kinetic behaviours”.

**Q.** And the pRSK1 inhibition [1]?
**A.** Its pRSK1 inhibition is “not see a strong effect”.

**Q.** `Nc1ncnc2c1c(I)cn2[C@@H]1O[C@H](CO)[C@@H](O)[C@H]1O` [5-iTU, 5-iodotubercidin] was tested. Which “binding kinetics (association and dissociation)” value (ERK1/2) did it give?
**A.** The value was “fast kinetic behaviours”.

**Q.** With `O=C(c1cc(Cc2n[nH]c(=O)c3ccccc23)ccc1F)N1CCN(C(=O)C2CC2)CC1` [olaparib] as the compound, how does the “cell killing of RAD51-depleted relative to control cells” value [2] read?
**A.** The value was “specific elimination of RAD51-depleted cells”.

**Q.** With `O=C(Nc1ccc2[nH]nc(-c3ccncc3)c2c1)[C@@H]1CCN(CC(=O)N2CCN(c3ccc(-c4ncccn4)cc3)CC2)C1` [SCH772984] as the compound, how does the “sensitization by BRCA2 knockdown” value (MDA-MB 231 cells) read?
**A.** Its value is “sensitized”.

**Q.** And the IC50 [3]?
**A.** The IC50 was 104 nM.

**Q.** And the “binding kinetics (association and dissociation)” value (ERK1/2)?
**A.** Its value is “slow binding kinetics”.

**Q.** And the binding kinetics (ERK2 mutants; listed as SCH771984)?
**A.** Its binding kinetics is “retained slow association and dissociation kinetics; also recorded: still showed slow binding kinetics”.

**Q.** What about the IC50 (JNK3) of the same compound?
**A.** The IC50 was 632 nM.

**Q.** What about the binding enthalpy change (ERK2) of the same compound?
**A.** Its binding enthalpy change is “about −20 kcal/mol”.

**Q.** And the “IC50 in the enzymatic assay” value (CSNK2A2)?
**A.** Its value is “no activity”.

**Q.** And the binding enthalpy change (ERK1 [4])?
**A.** Its binding enthalpy change is “about −20 kcal/mol”.

**Q.** And the IC50 (ERK1 [5])?
**A.** Its IC50 is 8.3 nM.

**Q.** What about the “cell survival of BRCA2-deficient compared with BRCA2-complemented cells” value (V-C8 cells) of the same compound?
**A.** Its value is “significant reduction in cell survival”.

**Q.** And the “sensitization by BRCA2 knockdown” value (HEK293T cells)?
**A.** Its value is “sensitized”.

**Q.** And the “binding kinetics (association and dissociation)” value [6]?
**A.** The value was “fast association and dissociation rates”.

**Q.** `Cc1cnc(Nc2ccc(F)cc2Cl)nc1-c1c[nH]c(C(=O)N[C@H](CO)c2cccc(Cl)c2)c1` [VTX-11e] was tested. Which “cell killing of RAD51-depleted relative to control cells” value [2] did it give?
**A.** Its value is “significant increase in cell killing”.

**Q.** What about the “binding kinetics (association and dissociation)” value (ERK1/2) of the same compound?
**A.** Its value is “slow association and dissociation patterns”.

**Q.** What about the dissociation half-life (ERK1/2; estimated) of the same compound?
**A.** Its dissociation half-life is 35 to 46 min.

**Q.** And the binding kinetics (ERK2 mutants; BLI, double mutants Y36Q/Y64K and Y36Q/Y64D)?
**A.** The binding kinetics was “increase inhibitor off-rates further”.

**Q.** And the binding kinetics (ERK2 mutants; BLI, single mutants Y36Q and Y64K)?
**A.** The binding kinetics was “significantly reduced inhibitor off-rates”.

**Q.** And the “cell survival of BRCA2-deficient compared with BRCA2-complemented cells” value (V-C8 cells)?
**A.** Its value is “Significant differences in cell survival”.

**Q.** What about the “sensitization by BRCA2 knockdown” value (HEK293T cells) of the same compound?
**A.** Its value is “sensitized”.
